Results on three compounds are retold here after ChEMBL document CHEMBL3525985, “Regiospecificity and stereospecificity of human UDP-glucuronosyltransferases in the glucuronidation of estriol, 16-epiestriol, 17-epiestriol, and 13-epiestradiol” (Drug Metab Dispos, 2013).

What all share (format): ADME
Data set [1] concerns the target T1, UDP-glucuronosyltransferase 2B7 (Homo sapiens, UniProt P16662).
T1 sequence (P16662 whole entry): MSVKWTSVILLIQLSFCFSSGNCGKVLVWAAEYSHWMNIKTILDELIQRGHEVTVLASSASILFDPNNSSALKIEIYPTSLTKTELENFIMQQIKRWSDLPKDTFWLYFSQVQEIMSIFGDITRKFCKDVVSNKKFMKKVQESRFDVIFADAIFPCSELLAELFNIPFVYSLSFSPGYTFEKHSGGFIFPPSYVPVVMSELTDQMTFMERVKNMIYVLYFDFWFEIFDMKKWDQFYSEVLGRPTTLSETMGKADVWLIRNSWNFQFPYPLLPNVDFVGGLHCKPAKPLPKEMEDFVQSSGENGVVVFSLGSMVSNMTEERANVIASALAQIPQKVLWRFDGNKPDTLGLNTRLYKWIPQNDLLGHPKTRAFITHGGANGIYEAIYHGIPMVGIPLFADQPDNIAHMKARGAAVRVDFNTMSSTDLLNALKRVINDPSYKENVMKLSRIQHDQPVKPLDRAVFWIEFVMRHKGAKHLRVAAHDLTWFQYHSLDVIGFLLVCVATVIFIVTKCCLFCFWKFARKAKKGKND
Put plainly: Inhibition of recombinant human C-terminal His-tagged UGT2B7 after 15 to 60 mins by Michaelis-Menten equation analysis in presence of UDPGA. In a few lines: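 Kinetics with His-tagged UGT-enriched insect-cell membranes (5 or 50 µg): aglycone 0.2–300 µM in 10% DMSO, 5 mM UDPGA, 10 mM MgCl₂, 50 mM phosphate pH 7.4, 15–60 min at 37°C. Substrate consumption kept at or below 10%. Glucuronides quantified by HPLC in triplicate, rates normalized to expression, and data fitted to Michaelis-Menten.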

Data set [2] deals with T1, UDP-glucuronosyltransferase 2B7. The data set can be described thus: Drug metabolism assessed as recombinant human C-terminal His-tagged UGT2B7-mediated estradiol-17-glucuronide formation at 200 uM after 15 to 60 mins by HPLC analysis in presence of UDPGA. As to conditions: recombinant enzyme. In a few lines: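 Membranes (5 or 50 µg) from insect cells expressing His-tagged UGT2B7, with 200 µM aglycone in 50 mM phosphate pH 7.4, 10 mM MgCl₂, 5 mM UDPGA and 10% DMSO (final), 15–60 min at 37°C. Stopped with perchloric acid on ice, supernatant run on HPLC. Done in triplicate with no-UDPGA controls; rates normalized to relative UGT expression.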

For data set [3], the target named is T2, UDP-glucuronosyltransferase 2B15 (Homo sapiens, UniProt P54855).
T2 sequence (P54855 whole entry): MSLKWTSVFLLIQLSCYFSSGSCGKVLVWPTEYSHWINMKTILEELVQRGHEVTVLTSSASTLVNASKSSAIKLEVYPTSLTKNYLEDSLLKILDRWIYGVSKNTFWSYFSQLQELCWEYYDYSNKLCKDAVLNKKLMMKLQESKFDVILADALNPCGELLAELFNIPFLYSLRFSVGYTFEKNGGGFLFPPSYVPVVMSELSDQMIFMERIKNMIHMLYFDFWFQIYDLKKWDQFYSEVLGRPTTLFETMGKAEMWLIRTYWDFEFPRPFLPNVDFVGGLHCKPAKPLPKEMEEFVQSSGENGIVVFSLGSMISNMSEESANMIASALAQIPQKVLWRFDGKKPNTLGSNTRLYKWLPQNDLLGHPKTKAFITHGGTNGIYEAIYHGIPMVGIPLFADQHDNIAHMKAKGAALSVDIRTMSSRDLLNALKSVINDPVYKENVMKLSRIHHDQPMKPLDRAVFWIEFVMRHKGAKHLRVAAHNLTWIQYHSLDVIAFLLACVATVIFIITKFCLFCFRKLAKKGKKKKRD
Put plainly: Drug metabolism assessed as recombinant human C-terminal […]-mediated estradiol-3-glucuronide/estradiol-17-glucuronide formation at 200 uM after 15 to 60 mins by HPLC analysis in presence of UDPGA. To be noted: recombinant enzyme.

The target in data set [4] is T2, UDP-glucuronosyltransferase 2B15. Put plainly: Drug metabolism assessed as recombinant human C-terminal His-tagged UGT2B15-mediated 13-epiestradiol-3-glucuronide/13-epiestradiol-17-glucuronide formation at 200 uM after 15 to 60 mins by HPLC analysis in presence of UDPGA. To be noted: recombinant enzyme, in the assay text read “UGT2B15-mediated” for “C-terminal His-tagged UGT2B15-mediated”. In a few lines: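 UGT2B15 was a commercial enzyme without a His-tag, so rates were not normalized to expression. Screening used 200 μM substrate in triplicate, with membranes in 50 mM phosphate pH 7.4, 10 mM MgCl₂, 5 mM UDPGA and 10% DMSO. Incubation was 15–60 min at 37°C. The reaction was stopped with perchloric acid and analysed by HPLC. Controls lacked UDPGA.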

The target of data set [5] is T3, UDP-glucuronosyltransferase 2B17 (Homo sapiens, UniProt O75795).
T3 sequence (O75795 whole entry): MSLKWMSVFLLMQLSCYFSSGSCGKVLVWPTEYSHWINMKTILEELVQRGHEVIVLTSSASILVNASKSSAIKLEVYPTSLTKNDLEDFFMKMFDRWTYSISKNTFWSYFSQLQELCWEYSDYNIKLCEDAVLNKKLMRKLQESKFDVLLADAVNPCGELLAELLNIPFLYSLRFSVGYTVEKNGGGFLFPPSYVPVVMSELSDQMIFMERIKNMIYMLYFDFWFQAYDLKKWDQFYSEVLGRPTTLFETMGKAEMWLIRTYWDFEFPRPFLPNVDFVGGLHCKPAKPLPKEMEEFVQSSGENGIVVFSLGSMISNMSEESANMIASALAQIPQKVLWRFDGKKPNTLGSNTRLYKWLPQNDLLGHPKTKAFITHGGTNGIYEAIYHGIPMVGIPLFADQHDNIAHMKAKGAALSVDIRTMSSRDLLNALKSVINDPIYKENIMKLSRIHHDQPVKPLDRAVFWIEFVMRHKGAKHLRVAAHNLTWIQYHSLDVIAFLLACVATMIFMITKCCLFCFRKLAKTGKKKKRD
The data set can be described thus: Drug metabolism assessed as recombinant human C-terminal His-tagged UGT2B17-mediated 13-epiestradiol-17-glucuronide formation at 200 uM after 15 to 60 mins by HPLC analysis in presence of UDPGA. As to conditions: recombinant enzyme. In a few lines: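 Screening at a single substrate concentration of 200 μM, in triplicate. The reaction used 5 or 50 µg of UGT-enriched insect cell membranes in 50 mM phosphate pH 7.4 with 10 mM MgCl₂ and 5 mM UDPGA, 10% final DMSO. Incubation was 15–60 min at 37°C. Perchloric acid stopped the reaction and supernatants were analysed by HPLC. Controls lacked UDPGA. Rates were normalized to relative UGT expression level.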

Each structure is given as a SMILES string.

As a reminder, the Ki is a dissociation constant, usually derived from enzyme kinetics or from competition with a known ligand. In the case of `C[C@]12CC[C@@H]3c4ccc(O)cc4CC[C@H]3[C@@H]1C[C@H](O)[C@@H]2O` [EPIESTRIOL], the Ki in data set [1] worked out at 162 µM.

Turning to `C[C@]12CC[C@@H]3c4ccc(O)cc4CC[C@H]3[C@@H]1CC[C@@H]2O` [ESTRADIOL], the Drug metabolism entry in data set [2] and in data set [3] was “metabolite_detected” throughout.

As for `C[C@@]12CC[C@@H]3c4ccc(O)cc4CC[C@H]3[C@@H]1CC[C@@H]2O`, the Drug metabolism result in data set [4] and in data set [5] was “metabolite_detected” in each case.
